Measurements gathered from unrelated publications.
Compare with care: the assays were run in different laboratories. In brackets after ≈: the same amount, converted by molar mass.
Organism: Bacillus subtilis

With `N#CC(=Cc1cn(-c2ccccc2)nc1-c1ccccc1)C1=NC(=O)CS1` the MBC was 0.25 µg/mL (≈ 0.675 µM) (microbial killing, broth dilution).
The MBC of `O=C1NC(=S)N/C1=C\c1c2ccccc2c(-c2ccc(N(c3ccccc3)c3ccccc3)cc2)c2ccccc12` is reported as over 1000 µg/mL (microbial killing, broth dilution; ATCC6633).
With `Cc1cc(N)c2ccccc2[n+]1CCCCCCCCCC[n+]1c(C)cc(N)c2ccccc21` the inhibition zone was 11 mm (microbial growth, disc diffusion; 50 µg/disc).
`CN(/N=C/c1cn(-c2ccc(C(=O)O)cc2)nc1-c1cccc(F)c1)c1ccccc1` has an MIC of 12.5 µg/mL (≈ 30.2 µM) (microbial growth; ATCC6623).
`N#CC(=Cc1ccccc1O)C1=NC(=O)C(=Cc2cn(-c3ccccc3)nc2-c2ccccc2)S1` gave an MBC of 0.5 µg/mL (≈ 1.05 µM) (microbial killing, broth dilution).
With `O=C(O)CN1C(=O)/C(=C/c2c3ccccc3c(-c3ccc(N(c4ccccc4)c4ccccc4)cc3)c3ccccc23)NC1=S` the MBC was over 1000 µg/mL (microbial killing, broth dilution; ATCC6633).
For `O=C(O)c1ccc(-n2cc(/C=N/Nc3ccc(C(F)(F)F)cc3)c(-c3cccc(F)c3)n2)cc1`, the MIC was 12.5 µg/mL (≈ 26.7 µM) (microbial growth; ATCC6623).
`O=C(O)CN1C(=O)/C(=C/c2ccc(-c3ccc(N(c4ccccc4)c4ccccc4)cc3)cc2)NC1=S` gave an MBC of 3.9 µg/mL (≈ 7.71 µM) (microbial killing, broth dilution; ATCC6633).
`Cc1c(NC(=O)CC2=NC(=O)CS2)c(=O)n(-c2ccccc2)n1C` has an inhibition zone of 26 mm (microbial growth, well diffusion; 100000 µg/mL).
For `O=C1NC(=S)N/C1=C\c1ccc(-c2ccc(N(c3ccccc3)c3ccccc3)cc2)cc1`, the MBC was over 1000 µg/mL (microbial killing, broth dilution; ATCC6633).
`O=C(O)c1ccc(-n2cc(/C=N/Nc3cc(F)ccc3F)c(-c3cccc(F)c3)n2)cc1` gave an MIC of 6.25 µg/mL (≈ 14.3 µM) (microbial growth; ATCC6623).
With `Cc1ccc(-c2nn(-c3ccccc3)cc2C=C(C#N)C2=NC(=O)CS2)cc1` the inhibition zone was 21 mm (microbial growth, well diffusion; 100000 µg/mL).
For `O=C(O)c1cn(C2CC2)c2cc(N3CCNCC3)c(F)cc2c1=O`, the inhibition zone was 29 mm (microbial growth; 6633; 1000 µg/mL).
